# Assay results taken from ChEMBL document CHEMBL3351764, “Design, synthesis and biological activity of flavonoid derivatives as selective agonists for neuromedin U 2 receptor” (Bioorg Med Chem, 2014).
# Calls of active or inactive are those of the source. The calls are words filed in the database; no cut-off is given here.
# What was measured:
# [1] = target: T1, 5-hydroxytryptamine receptor 2C (Homo sapiens) (UniProt P28335); experiment: Agonist activity at human 5HT2C receptor at 100 uM to 5 mM
# T1 sequence (whole entry): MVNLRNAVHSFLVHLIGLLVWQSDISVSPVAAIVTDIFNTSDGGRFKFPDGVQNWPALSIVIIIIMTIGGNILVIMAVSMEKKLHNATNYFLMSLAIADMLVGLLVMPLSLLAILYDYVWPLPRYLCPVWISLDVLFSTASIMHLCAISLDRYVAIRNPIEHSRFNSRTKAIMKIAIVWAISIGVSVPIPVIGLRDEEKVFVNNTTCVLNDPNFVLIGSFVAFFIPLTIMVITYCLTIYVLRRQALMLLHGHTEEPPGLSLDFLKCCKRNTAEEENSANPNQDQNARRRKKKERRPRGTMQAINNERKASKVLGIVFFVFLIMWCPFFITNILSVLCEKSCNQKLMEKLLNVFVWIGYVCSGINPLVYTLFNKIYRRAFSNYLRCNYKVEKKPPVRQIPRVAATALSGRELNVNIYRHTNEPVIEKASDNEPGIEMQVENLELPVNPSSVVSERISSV
# Neuromedin-U receptor 2 = Neuromedin-U receptor 2 (Homo sapiens, UniProt Q9GZQ4); experiment: Agonist activity at human NMU2R transfected in HEK293 cells after 7 hrs by luciferase reporter gene assay; format: cell-based; details: hek293
# Method in brief: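 HEK-293 cells were stably co-transfected with a reporter gene construct and human NMU2R cDNA in pcDNA3.1(+), maintained under G418 selection at 37 °C in 5% CO2, then seeded and incubated overnight. Compounds were added at various concentrations for 7 h at 37 °C, followed by Bright-Glo luciferase read-out. Forskolin and NMU served as positive controls. EC50 was fitted by four-parameter logistic regression; means ± SEM of three independent experiments.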
# [2] = target: T2, Orexin receptor type 2 (Homo sapiens) (UniProt O43614); experiment: Agonist activity at human orexin 2 receptor at 100 uM to 5 mM
# T2 sequence (whole entry): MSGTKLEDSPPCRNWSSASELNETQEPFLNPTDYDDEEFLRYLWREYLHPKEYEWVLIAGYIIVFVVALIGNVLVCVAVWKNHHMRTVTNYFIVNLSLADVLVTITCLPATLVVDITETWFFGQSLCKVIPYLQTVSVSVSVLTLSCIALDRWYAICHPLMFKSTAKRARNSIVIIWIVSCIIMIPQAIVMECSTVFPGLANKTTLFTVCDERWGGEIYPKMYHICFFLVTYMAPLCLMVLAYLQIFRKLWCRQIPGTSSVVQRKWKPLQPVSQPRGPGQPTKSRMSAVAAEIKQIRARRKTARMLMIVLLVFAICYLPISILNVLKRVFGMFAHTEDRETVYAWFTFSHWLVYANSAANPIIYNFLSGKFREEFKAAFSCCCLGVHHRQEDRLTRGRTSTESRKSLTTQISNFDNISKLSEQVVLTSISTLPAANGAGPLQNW
# [3] = target: Melanocyte-stimulating hormone receptor (Mus musculus) (UniProt Q01727); experiment: Agonist activity at mouse MC1 receptor at 100 uM to 5 mM
# [4] = target: T3, Neuromedin-U receptor 1 (Homo sapiens) (UniProt Q9HB89); experiment: Agonist activity at human NMU1 receptor at 100 uM to 5 mM
# T3 sequence (whole entry): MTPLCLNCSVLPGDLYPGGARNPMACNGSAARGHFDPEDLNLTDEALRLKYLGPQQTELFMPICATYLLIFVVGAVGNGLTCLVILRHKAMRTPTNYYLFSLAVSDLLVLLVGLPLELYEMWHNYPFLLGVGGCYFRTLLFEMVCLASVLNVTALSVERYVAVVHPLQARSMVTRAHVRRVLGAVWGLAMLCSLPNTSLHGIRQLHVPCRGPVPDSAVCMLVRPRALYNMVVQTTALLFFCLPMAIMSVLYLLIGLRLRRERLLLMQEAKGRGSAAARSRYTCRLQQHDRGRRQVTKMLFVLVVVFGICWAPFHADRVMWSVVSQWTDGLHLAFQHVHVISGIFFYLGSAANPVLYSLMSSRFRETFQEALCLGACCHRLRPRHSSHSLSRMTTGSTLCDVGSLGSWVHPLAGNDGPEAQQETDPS
# [5] = target: T4, Parathyroid hormone/parathyroid hormone-related peptide receptor (Homo sapiens) (UniProt Q03431); experiment: Agonist activity at human PTH receptor at 100 uM to 5 mM
# T4 sequence (whole entry): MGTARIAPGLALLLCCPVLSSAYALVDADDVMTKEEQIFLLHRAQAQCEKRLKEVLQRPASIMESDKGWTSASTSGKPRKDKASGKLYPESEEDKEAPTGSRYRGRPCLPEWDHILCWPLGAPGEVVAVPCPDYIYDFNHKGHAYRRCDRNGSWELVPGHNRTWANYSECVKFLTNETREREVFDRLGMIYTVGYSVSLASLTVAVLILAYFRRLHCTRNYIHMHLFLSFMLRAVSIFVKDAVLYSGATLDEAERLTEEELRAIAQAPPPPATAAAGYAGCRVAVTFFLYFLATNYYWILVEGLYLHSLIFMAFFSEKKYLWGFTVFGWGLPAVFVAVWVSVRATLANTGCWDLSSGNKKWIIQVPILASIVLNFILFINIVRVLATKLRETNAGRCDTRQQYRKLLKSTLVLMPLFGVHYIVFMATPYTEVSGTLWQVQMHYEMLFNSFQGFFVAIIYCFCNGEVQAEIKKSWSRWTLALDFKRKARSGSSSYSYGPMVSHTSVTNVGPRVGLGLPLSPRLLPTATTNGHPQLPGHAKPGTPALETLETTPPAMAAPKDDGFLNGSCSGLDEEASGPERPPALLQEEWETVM
# [6] = target: Melanocortin receptor 3 (Mus musculus) (UniProt P33033); experiment: Agonist activity at mouse MC3 receptor at 100 uM to 5 mM
# [7] = target: T5, Adenosine receptor A1 (Homo sapiens) (UniProt P30542); experiment: Agonist activity at human A1 receptor at 100 uM to 5 mM
# T5 sequence (whole entry): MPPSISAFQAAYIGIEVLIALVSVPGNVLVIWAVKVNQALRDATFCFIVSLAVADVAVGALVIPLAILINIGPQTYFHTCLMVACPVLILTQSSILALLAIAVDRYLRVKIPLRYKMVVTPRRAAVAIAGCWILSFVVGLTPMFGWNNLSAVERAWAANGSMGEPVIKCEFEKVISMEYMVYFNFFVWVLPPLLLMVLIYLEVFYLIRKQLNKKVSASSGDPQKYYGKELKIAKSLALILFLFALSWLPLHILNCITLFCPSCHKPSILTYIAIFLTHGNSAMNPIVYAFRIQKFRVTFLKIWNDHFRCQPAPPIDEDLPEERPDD
# [8] = target: Melanin-concentrating hormone receptor 1 (Homo sapiens) (UniProt Q99705); experiment: Agonist activity at human MCH1 receptor at 100 uM to 5 mM
# [9] = target: Melanocortin receptor 3 (Homo sapiens) (UniProt P41968); experiment: Agonist activity at human MC3 receptor at 100 uM to 5 mM
# Chain of Melanocortin receptor 3 (Homo sapiens) (P41968 whole entry): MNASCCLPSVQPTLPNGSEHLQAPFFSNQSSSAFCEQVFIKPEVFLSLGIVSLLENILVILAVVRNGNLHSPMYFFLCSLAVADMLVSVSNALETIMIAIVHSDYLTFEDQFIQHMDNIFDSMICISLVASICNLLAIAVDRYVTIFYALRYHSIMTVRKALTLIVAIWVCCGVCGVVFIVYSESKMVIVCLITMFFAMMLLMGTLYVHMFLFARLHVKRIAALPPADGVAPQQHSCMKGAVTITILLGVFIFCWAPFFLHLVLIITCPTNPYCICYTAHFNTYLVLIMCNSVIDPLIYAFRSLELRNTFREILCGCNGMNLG
# Chain of Neuromedin-U receptor 2 (Q9GZQ4 whole entry): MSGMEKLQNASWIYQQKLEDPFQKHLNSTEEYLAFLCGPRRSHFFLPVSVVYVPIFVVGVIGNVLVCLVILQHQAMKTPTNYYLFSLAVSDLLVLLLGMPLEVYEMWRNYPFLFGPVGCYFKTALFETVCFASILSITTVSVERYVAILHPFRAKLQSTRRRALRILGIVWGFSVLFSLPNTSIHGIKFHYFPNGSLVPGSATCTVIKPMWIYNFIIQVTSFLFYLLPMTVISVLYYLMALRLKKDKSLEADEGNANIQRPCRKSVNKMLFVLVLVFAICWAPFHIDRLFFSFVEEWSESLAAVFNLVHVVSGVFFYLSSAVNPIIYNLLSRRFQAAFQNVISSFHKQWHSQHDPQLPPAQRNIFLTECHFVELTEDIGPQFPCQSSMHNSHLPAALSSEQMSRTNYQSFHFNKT
# Chain of Melanin-concentrating hormone receptor 1 (Homo sapiens) (Q99705 whole entry): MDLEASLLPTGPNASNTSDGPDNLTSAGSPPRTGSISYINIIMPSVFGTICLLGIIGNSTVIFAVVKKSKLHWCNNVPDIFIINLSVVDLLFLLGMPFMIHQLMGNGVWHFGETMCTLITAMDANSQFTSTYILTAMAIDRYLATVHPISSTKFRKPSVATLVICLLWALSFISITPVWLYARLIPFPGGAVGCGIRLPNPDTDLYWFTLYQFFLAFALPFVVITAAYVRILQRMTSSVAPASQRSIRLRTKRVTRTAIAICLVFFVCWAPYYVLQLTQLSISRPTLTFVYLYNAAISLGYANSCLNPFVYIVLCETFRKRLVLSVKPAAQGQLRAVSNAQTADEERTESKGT
# Chain of Melanocortin receptor 3 (Mus musculus) (P33033 whole entry): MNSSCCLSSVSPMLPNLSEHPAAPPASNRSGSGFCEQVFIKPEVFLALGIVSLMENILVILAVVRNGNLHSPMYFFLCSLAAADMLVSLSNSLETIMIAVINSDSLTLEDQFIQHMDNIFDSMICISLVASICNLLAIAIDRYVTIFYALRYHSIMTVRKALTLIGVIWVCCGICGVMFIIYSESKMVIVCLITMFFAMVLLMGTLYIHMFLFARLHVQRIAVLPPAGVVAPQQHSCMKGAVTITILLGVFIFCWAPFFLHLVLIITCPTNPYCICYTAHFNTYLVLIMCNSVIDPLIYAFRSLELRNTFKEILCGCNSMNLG
# Chain of Melanocyte-stimulating hormone receptor (Mus musculus) (Q01727 whole entry, looked up): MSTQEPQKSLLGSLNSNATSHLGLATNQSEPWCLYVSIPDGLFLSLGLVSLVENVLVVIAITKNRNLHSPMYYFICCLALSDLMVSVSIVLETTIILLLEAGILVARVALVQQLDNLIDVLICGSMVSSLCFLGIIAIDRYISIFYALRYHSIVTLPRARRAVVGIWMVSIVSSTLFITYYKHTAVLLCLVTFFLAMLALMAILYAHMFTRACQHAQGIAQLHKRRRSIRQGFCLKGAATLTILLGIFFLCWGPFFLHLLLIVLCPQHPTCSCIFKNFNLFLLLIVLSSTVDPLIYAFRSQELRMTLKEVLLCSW
smiles,measurement,setting,value
O=c1c(O)c(-c2c(F)cccc2Cl)oc2ccccc12,Activity,[1],inactive
same,EC50,Neuromedin-U receptor 2,Not Active
same,Activity,[2],inactive
same,Activity,[3],inactive
same,Activity,[4],inactive
same,Activity,[5],inactive
same,Activity,[6],inactive
same,Activity,[7],inactive
same,Activity,[8],inactive
same,Activity,[9],inactive
